Assay results: ChEMBL document CHEMBL4038321, “Design, Synthesis, and Pharmacokinetics of a Bone-Targeting Dual-Action Prodrug for the Treatment of Osteoporosis” (J Med Chem, 2017)

Experiments:
Bone [1] = assay: Drug uptake in Sprague-Dawley rat bone at 1.8 uCi, iv administered as bolus dose after 7 days; type: ADME, organism-based, Bone element; details: in vivo, 168 h
Outline: (§1)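 Female Sprague Dawley rats, about 13 weeks old, in five groups of three. Single IV tail-vein bolus of mixed 3H-conjugate (8.90 µCi/rat) and 14C-conjugate (1.77 µCi/rat), total dose 5.0 mg/kg. Vehicle was 10% Poloxamer 188, brought to pH 8.0 with NaHCO3, then diluted with an equal volume of PBS. Groups were killed at 6 h, 1, 7, 14 and 28 days. Tissues and femurs were incinerated in a biological oxidizer. Values are % of administered dose, with skeleton taken as 8% of body weight, averaged over three rats.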

Liver [2] = assay: Drug uptake in Sprague-Dawley rat liver at 1.8 uCi, iv administered as bolus dose after 7 days; type: ADME, organism-based; details: in vivo, 168 h; outline: as §1
Bone [3] = assay: Drug uptake in Sprague-Dawley rat bone at 1.8 uCi, iv administered as bolus dose after 1 day; type: ADME, organism-based, Bone element; details: in vivo, 24 h; outline: as §1
Kidney [4] = assay: Drug uptake in Sprague-Dawley rat kidney at 1.8 uCi, iv administered as bolus dose after 6 hrs; type: ADME, organism-based; details: in vivo; outline: as §1
Liver [5] = assay: Drug uptake in Sprague-Dawley rat liver at 1.8 uCi, iv administered as bolus dose after 1 day; type: ADME, organism-based; details: in vivo, 24 h; outline: as §1
Heart [6] = assay: Drug uptake in Sprague-Dawley rat heart at 1.8 uCi, iv administered as bolus dose after 6 hrs; type: ADME, organism-based; details: in vivo; outline: as §1
Kidney [7] = assay: Drug uptake in Sprague-Dawley rat kidney at 1.8 uCi, iv administered as bolus dose after 7 days; type: ADME, organism-based; details: in vivo, 168 h; outline: as §1
Bone [8] = assay: Drug uptake in Sprague-Dawley rat bone at 1.8 uCi, iv administered as bolus dose after 14 days; type: ADME, organism-based, Bone element; details: in vivo, 336 h; outline: as §1
Brain [9] = assay: Drug uptake in Sprague-Dawley rat brain at 1.8 uCi, iv administered as bolus dose after 6 hrs; type: ADME, organism-based; details: in vivo; outline: as §1
Heart [10] = assay: Drug uptake in Sprague-Dawley rat heart at 1.8 uCi, iv administered as bolus dose after 1 day; type: ADME, organism-based; details: in vivo, 24 h; outline: as §1
Bone [11] = assay: Drug uptake in Sprague-Dawley rat bone at 1.8 uCi, iv administered as bolus dose after 6 hrs; type: ADME, organism-based, Bone element; details: in vivo; outline: as §1
Liver [12] = assay: Drug uptake in Sprague-Dawley rat liver at 1.8 uCi, iv administered as bolus dose after 14 days; type: ADME, organism-based; details: in vivo, 336 h; outline: as §1
Kidney [13] = assay: Drug uptake in Sprague-Dawley rat kidney at 1.8 uCi, iv administered as bolus dose after 14 days; type: ADME, organism-based; details: in vivo, 336 h; outline: as §1
Spleen [14] = assay: Drug uptake in Sprague-Dawley rat spleen at 1.8 uCi, iv administered as bolus dose after 7 days; type: ADME, organism-based; details: in vivo, 168 h
Outline: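 Female Sprague Dawley rats, about 13 weeks old on arrival, in five groups of three. Single IV tail-vein bolus of mixed [3H]- and [14C]-labelled conjugate (8.90 and 1.77 µCi/rat), total 5.0 mg/kg. Vehicle was 10% Poloxamer 188 adjusted to pH 8.0 with NaHCO3, then diluted with an equal volume of PBS. Groups killed at 6 h, 1, 7, 14 and 28 days. Spleen radioactivity measured by oxidizer incineration and reported as percent of administered dose, averaged over three rats.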

Spleen [15] = assay: Drug uptake in Sprague-Dawley rat spleen at 1.8 uCi, iv administered as bolus dose after 28 days; type: ADME, organism-based; details: in vivo, 672 h; outline: as §1
Spleen [16] = assay: Drug uptake in Sprague-Dawley rat spleen at 1.8 uCi, iv administered as bolus dose after 14 days; type: ADME, organism-based; details: in vivo, 336 h; outline: as §1
Liver [17] = assay: Drug uptake in Sprague-Dawley rat liver at 1.8 uCi, iv administered as bolus dose after 28 days; type: ADME, organism-based; details: in vivo, 672 h; outline: as §1
Rattus norvegicus [18] = assay: Toxicity in Sprague-Dawley rat assessed as behavioral change at 1.8 uCi, iv administered as bolus dose after 28 dyas; type: organism-based; details: in vivo
Outline: (§2)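 Same dual-label study: female Sprague Dawley rats got one IV tail-vein bolus of [3H] (8.90 µCi) plus [14C] (1.77 µCi) conjugate, total 5.0 mg/kg, in Poloxamer 188/PBS vehicle at pH 8.0. Groups of three were sacrificed up to 28 days after dosing.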

Liver [19] = assay: Drug uptake in Sprague-Dawley rat liver at 1.8 uCi, iv administered as bolus dose after 6 hrs; type: ADME, organism-based; details: in vivo; outline: as §1
Spleen [20] = assay: Drug uptake in Sprague-Dawley rat spleen at 1.8 uCi, iv administered as bolus dose after 6 hrs; type: ADME, organism-based; details: in vivo; outline: as §1
Rattus norvegicus [21] = assay: Toxicity in Sprague-Dawley rat assessed as unusual reaction at 1.8 uCi, iv administered as bolus dose after 28 dyas; type: organism-based; details: in vivo; outline: as §2
Bone [22] = assay: Drug uptake in Sprague-Dawley rat bone at 1.8 uCi, iv administered as bolus dose after 28 days; type: ADME, organism-based, Bone element; details: in vivo, 672 h; outline: as §1
Kidney [23] = assay: Drug uptake in Sprague-Dawley rat kidney at 1.8 uCi, iv administered as bolus dose after 1 day; type: ADME, organism-based; details: in vivo, 24 h; outline: as §1
Kidney [24] = assay: Drug uptake in Sprague-Dawley rat kidney at 1.8 uCi, iv administered as bolus dose after 28 days; type: ADME, organism-based; details: in vivo, 672 h; outline: as §1
Spleen [25] = assay: Drug uptake in Sprague-Dawley rat spleen at 1.8 uCi, iv administered as bolus dose after 1 day; type: ADME, organism-based; details: in vivo, 24 h; outline: as §1
Brain [26] = assay: Drug uptake in Sprague-Dawley rat brain at 1.8 uCi, iv administered as bolus dose after 1 day; type: ADME, organism-based; details: in vivo, 24 h; outline: as §1

## CCOC(=O)CCCCCCN1C(=O)CC[C@@H]1/C=C/[C@@H](OC(=O)Cc1ccc(COC(=O)N[C@@H](CC(C)C)C(=O)N[C@@H](CCCNC(=N)N)C(=O)Nc2ccc(CO[14C](=O)NCCCC(O)(P(=O)(O)O)P(=O)(O)O)cc2)cc1)C(F)(F)c1ccccc1
Bone [1]
  Drug uptake: 3.51 %ID
Liver [2]
  Drug uptake: 0.61 %ID
Bone [3]
  Drug uptake: 4.63 %ID
Kidney [4]
  Drug uptake: 0.11 %ID
Liver [5]
  Drug uptake: 2.5 %ID
Heart [6]
  Drug uptake: 0.017 %ID
Kidney [7]
  Drug uptake: 0.02 %ID
Bone [8]
  Drug uptake: 2.52 %ID
Brain [9]
  Drug uptake: 0.014 %ID
Heart [10]
  Drug uptake: 0.009 %ID
Bone [11]
  Drug uptake: 5.52 %ID
Liver [12]
  Drug uptake: 0.27 %ID
Kidney [13]
  Drug uptake: 0.013 %ID
Spleen [14]
  Drug uptake: 0.086 %ID
Spleen [15]
  Drug uptake: 0.039 %ID
Spleen [16]
  Drug uptake: 0.05 %ID
Liver [17]
  Drug uptake: 0.1 %ID
Rattus norvegicus [18]
  Activity: Non-Toxic
Liver [19]
  Drug uptake: 7.03 %ID
Spleen [20]
  Drug uptake: 0.34 %ID
Rattus norvegicus [21]
  Activity: Non-Toxic
Bone [22]
  Drug uptake: 2.44 %ID
Kidney [23]
  Drug uptake: 0.047 %ID
Kidney [24]
  Drug uptake: 0.0092 %ID
Spleen [25]
  Drug uptake: 0.23 %ID
Brain [26]
  Drug uptake: 0.012 %ID
